From ChEMBL document CHEMBL4219167, “Disulfiram-based disulfides as narrow-spectrum antibacterial agents” (Bioorg Med Chem Lett, 2018)
≈ marks a conversion by molar mass, not a printed value.

What was measured:
Staphylococcus aureus [1] = assay: Antibacterial activity against methicillin-resistant Staphylococcus aureus COL after 20 hrs by broth microdilution assay; type: functional
Staphylococcus aureus [2] = assay: Antibacterial activity against vancomycin-intermediate resistant Staphylococcus aureus AR-217 after 20 hrs by broth microdilution assay; type: functional; settings: AR-217, 20 h
Staphylococcus aureus [3] = assay: Antibacterial activity against vancomycin-resistant Staphylococcus aureus HIP14300 after 20 hrs by broth microdilution assay; type: functional; settings: HIP14300, 20 h
[4] = system: Staphylococcus epidermidis; assay: Antibacterial activity against vancomycin-intermediate resistant Staphylococcus epidermidis NRS6 after 20 hrs by broth microdilution assay; type: functional; settings: NRS6, 20 h
Streptococcus agalactiae = assay: Antibacterial activity against Streptococcus agalactiae SGBS005 after 20 hrs by broth microdilution assay; type: functional; settings: SGBS005, 20 h
Enterococcus faecium = assay: Antibacterial activity against vancomycin-resistant Enterococcus faecium ATCC 700221 after 20 hrs by broth microdilution assay; type: functional; settings: ATCC 700221, 20 h
Method in brief: (§1)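 Brain heart infusion broth at 37°C; E. faecium under 5% CO2. Cells at 0.5 McFarland are diluted 1:100 and exposed to serial dilutions (DMSO stocks 1 mM or 1 mg/mL; controls in water).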

Bacillus anthracis [5] = assay: Antibacterial activity against Bacillus anthracis Ames 35 after 20 hrs by broth microdilution assay; type: functional; settings: Ames 35, 20 h
Bacillus anthracis [6] = assay: Antibacterial activity against Bacillus anthracis Sterne 34F2 after 20 hrs by broth microdilution assay; type: functional; settings: Sterne 34F2, 20 h
Bacillus anthracis [7] = assay: Antibacterial activity against Bacillus anthracis Weybridge after 20 hrs by broth microdilution assay; type: functional
Yersinia pestis [8] = assay: Antibacterial activity against Yersinia pestis Kim D2 after 20 hrs by broth microdilution assay; type: functional; settings: Kim D2, 20 h
Yersinia pestis [9] = assay: Antibacterial activity against Yersinia pestis Kuma D7 after 20 hrs by broth microdilution assay; type: functional; settings: Kuma D7, 20 h
Listeria monocytogenes = assay: Antibacterial activity against Listeria monocytogenes Gibson after 20 hrs by broth microdilution assay; type: functional; method in brief: as §1
Micrococcus luteus = assay: Antibacterial activity against Micrococcus luteus SK58 after 20 hrs by broth microdilution assay; type: functional; settings: SK58, 20 h
Acinetobacter baumannii = assay: Antibacterial activity against Acinetobacter baumannii AB5075 after 20 hrs by broth microdilution assay; type: functional; settings: AB5075, 20 h
Brucella neotomae = assay: Antibacterial activity against Brucella neotomae 5K33 after 20 hrs by broth microdilution assay; type: functional; settings: 5K33, 20 h
Burkholderia multivorans = assay: Antibacterial activity against Burkholderia multivorans CF2 after 20 hrs by broth microdilution assay; type: functional; settings: CF2, 20 h
Method in brief: (§2)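 Medium is tryptic soy broth, 37°C. Overnight culture is adjusted to 0.5 McFarland, diluted 1:100 and exposed to serial dilutions (test agents from 1 mM or 1 mg/mL DMSO stocks; control antibiotics in water). Incubation lasts 20 h. MIC is the lowest concentration with no visible growth.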

Burkholderia cepacia = assay: Antibacterial activity against Burkholderia cepacia UCB 717 after 20 hrs by broth microdilution assay; type: functional; settings: UCB 717, 20 h; method in brief: as §2
Citrobacter freundii = assay: Antibacterial activity against Citrobacter freundii 4_7_47CFAA after 20 hrs by broth microdilution assay; type: functional
Method in brief: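 Brucella broth, 37°C, 5% CO2. Inoculum is 0.5 McFarland diluted 1:100, with serial drug dilutions from DMSO stocks (1 mM or 1 mg/mL) and control antibiotics in water.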

Escherichia coli = assay: Antibacterial activity against Escherichia coli DC10B after 20 hrs by broth microdilution assay; type: functional; method in brief: as §2
Klebsiella pneumoniae = assay: Antibacterial activity against Klebsiella pneumoniae 700603 after 20 hrs by broth microdilution assay; type: functional; settings: Klebsiella pneumoniae, 700603, 20 h; method in brief: as §2
Proteus mirabilis = assay: Antibacterial activity against Proteus mirabilis HM-752 after 20 hrs by broth microdilution assay; type: functional; settings: HM-752, 20 h; method in brief: as §2
Pseudomonas aeruginosa = assay: Antibacterial activity against Pseudomonas aeruginosa ATCC 15442 after 20 hrs by broth microdilution assay; type: functional; settings: ATCC 15442, 20 h; method in brief: as §2
Salmonella typhi = assay: Antibacterial activity against Salmonella typhi Ty2 after 20 hrs by Todd Hewitt broth broth microdilution method; type: functional, Salmonella enterica subsp. enterica serovar Typhi str. Ty2; settings: Salmonella enterica
Yersinia enterocolitica = assay: Antibacterial activity against Yersinia enterocolitica WA-314 after 20 hrs by broth microdilution assay; type: functional; settings: WA-314, 20 h
Method in brief: (§3)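 Yersinia cultured in tryptic soy broth at 28°C. A 0.5 McFarland suspension diluted 1:100 receives serial dilutions of agents from 1 mM or 1 mg/mL DMSO stocks; control antibiotics are in water.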

Shigella dysenteriae = assay: Antibacterial activity against Shigella dysenteriae Newcastle 1934 after 20 hrs by broth microdilution assay; type: functional; settings: Newcastle 1934, 20 h; method in brief: as §2
Vibrio cholerae = assay: Antibacterial activity against Vibrio cholerae TS D4 after 20 hrs by Todd Hewitt broth broth microdilution method; type: functional; settings: TS D4, 20 h
[10] = system: Yersinia pseudotuberculosis; assay: Antibacterial activity against Yersinia pseudotuberculosis P61 after 20 hrs by broth microdilution assay; type: functional; settings: P61, 20 h; method in brief: as §3
Staphylococcus aureus [11] = assay: Synergistic antibacterial activity against methicillin-resistant Staphylococcus aureus COL assessed as vancomycin MIC after 20 hrs by checkerboard microdilution assay; type: functional
Staphylococcus aureus [12] = assay: Synergistic antibacterial activity against methicillin-resistant Staphylococcus aureus COL in presence of vancomycin after 20 hrs by checkerboard microdilution assay; type: functional
Staphylococcus aureus [13] = assay: Synergistic antibacterial activity against methicillin-resistant Staphylococcus aureus COL assessed as fractional inhibitory concentration in presence of vancomycin after 20 hrs by checkerboard microdilution assay; type: functional
Staphylococcus aureus [14] = assay: Synergistic antibacterial activity against vancomycin-intermediate resistant Staphylococcus aureus AR-217 after 20 hrs in presence of vancomycin by checkerboard microdilution assay; type: functional; settings: AR-217, 20 h
Staphylococcus aureus [15] = assay: Synergistic antibacterial activity against vancomycin-intermediate resistant Staphylococcus aureus AR-217 assessed as fractional inhibitory concentration in presence of vancomycin after 20 hrs by checkerboard microdilution assay; type: functional
Staphylococcus aureus [16] = assay: Synergistic antibacterial activity against vancomycin-resistant Staphylococcus aureus HIP14300 assessed as vancomycin MIC after 20 hrs by checkerboard microdilution assay; type: functional; settings: HIP14300, 20 h
Staphylococcus aureus [17] = assay: Synergistic antibacterial activity against vancomycin-resistant Staphylococcus aureus HIP14300 after 20 hrs in presence of vancomycin by checkerboard microdilution assay; type: functional; settings: HIP14300, 20 h
Staphylococcus aureus [18] = assay: Synergistic antibacterial activity against vancomycin-resistant Staphylococcus aureus HIP14300 assessed as fractional inhibitory concentration in presence of vancomycin after 20 hrs by checkerboard microdilution assay; type: functional
[19] = system: Staphylococcus epidermidis; assay: Synergistic antibacterial activity against vancomycin-intermediate resistant Staphylococcus epidermidis NRS53 assessed as vancomycin MIC after 20 hrs by checkerboard microdilution assay; type: functional; settings: NRS53, 20 h
[20] = system: Staphylococcus epidermidis; assay: Synergistic antibacterial activity against vancomycin-intermediate resistant Staphylococcus epidermidis NRS53 after 20 hrs in presence of vancomycin by checkerboard microdilution assay; type: functional; settings: NRS53, 20 h
[21] = system: Staphylococcus epidermidis; assay: Synergistic antibacterial activity against vancomycin-intermediate resistant Staphylococcus epidermidis NRS53 assessed as fractional inhibitory concentration in presence of vancomycin after 20 hrs by checkerboard microdilution assay; type: functional
[22] = system: Staphylococcus epidermidis; assay: Antibacterial activity against vancomycin-intermediate resistant Staphylococcus epidermidis NRS53 after 20 hrs by broth microdilution assay; type: functional; settings: NRS53, 20 h
HepG2 = assay: Cytotoxicity against human HepG2 cells assessed as reduction in cell viability after 72 hrs by MTT assay; type: cell-based; settings: HepG2, 72 h
[23] = Selectivity index, ratio of IC50 for cytotoxicity against human HepG2 cells to MIC for antibacterial activity against methicillin-resistant Staphylococcus aureus COL; type: toxicity, cell-based; settings: read-out: Selectivity Index
[24] = Selectivity index, ratio of IC50 for cytotoxicity against human HepG2 cells to MIC for antibacterial activity against vancomycin-intermediate resistant Staphylococcus aureus; type: toxicity, cell-based; settings: read-out: Selectivity Index
[25] = Selectivity index, ratio of IC50 for cytotoxicity against human HepG2 cells to MIC for antibacterial activity against vancomycin-resistant Staphylococcus aureus HIP14300; type: toxicity, cell-based; settings: read-out: Selectivity Index
[26] = rat, microsomes
[27] = rat, microsomes, 1 h

In the case of `CCCCCCCCSSC(=S)N(CC)CC`, the MIC (Staphylococcus aureus [1]) is reported as 4 µM (≈ 1.17 µg/mL), the MIC (Staphylococcus aureus [2]) is reported as 4 µM (≈ 1.17 µg/mL) and the MIC (Staphylococcus aureus [3]) is reported as 4 µM (≈ 1.17 µg/mL). For the same compound, the MIC [4] was 4 µM (≈ 1.17 µg/mL), the MIC (Streptococcus agalactiae) was 32 µM (≈ 9.39 µg/mL) and the MIC (Enterococcus faecium) was 8 µM (≈ 2.35 µg/mL). The MIC (Bacillus anthracis [5]) was 4 µM (≈ 1.17 µg/mL), the MIC (Bacillus anthracis [6]) was 2 µM (≈ 0.587 µg/mL) and the MIC (Bacillus anthracis [7]) was 2 µM (≈ 0.587 µg/mL). It also gave an MIC (Yersinia pestis [8]) of 32 µM (≈ 9.39 µg/mL), an MIC (Yersinia pestis [9]) of 32 µM (≈ 9.39 µg/mL) and an MIC (Listeria monocytogenes) of 4 µM (≈ 1.17 µg/mL). It also gave an MIC (Micrococcus luteus) of 16 µM (≈ 4.7 µg/mL), an MIC (Acinetobacter baumannii) of over 32 µM and an MIC (Brucella neotomae) of over 32 µM. It also gave an MIC (Burkholderia multivorans) of over 32 µM, an MIC (Burkholderia cepacia) of over 32 µM and an MIC (Citrobacter freundii) of over 32 µM. It also gave an MIC (Escherichia coli) of over 32 µM, an MIC (Klebsiella pneumoniae) of over 32 µM and an MIC (Proteus mirabilis) of over 32 µM. The MIC (Pseudomonas aeruginosa) was over 32 µM, the MIC (Salmonella typhi) was over 32 µM and the MIC (Yersinia enterocolitica) was over 32 µM. For the same compound, the MIC (Shigella dysenteriae) was over 32 µM, the MIC (Vibrio cholerae) was over 32 µM and the MIC [10] was over 32 µM. It also gave an MIC (Staphylococcus aureus [11]) of 1 µg/mL, an MIC (Staphylococcus aureus [12]) of 0.25 µg/mL and an FIC (Staphylococcus aureus [13]) of 0.75. It also gave an MIC (Staphylococcus aureus [14]) of 0.25 µg/mL, an FIC (Staphylococcus aureus [15]) of 0.56 and an MIC (Staphylococcus aureus [16]) of 1 µg/mL. The MIC (Staphylococcus aureus [17]) was 1 µg/mL, the FIC (Staphylococcus aureus [18]) was 0.5 and the MIC [19] was 2 µg/mL. For the same compound, the MIC [20] was 1 µg/mL, the FIC [21] was 0.75 and the MIC [22] was 2 µg/mL (≈ 6.81 µM). The IC50 (HepG2) was 50 µM, the selectivity ratio [23] was over 13 and the selectivity ratio [24] was over 13. The selectivity ratio [25] was over 13, the “beta t1/2” value [26] was 1.02 h and the CLH [27] was 22.6 µL/min/mg.
